High-throughput results: PubChem BioAssay, The Scripps Research Institute Molecular Screening Center
rCAG binder: binders of r(CAG) RNA repeats, primary screen, biochemical, fluorescence; inhibition, % at 3 µM; r(CAG) RNA repeat, TO-PRO-1 dye displacement fluorescence; AID 651821, 2012; 1.3% of 370,000 active;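 active = inhibition above the plate cutoff, the mean of all test compounds on that plate plus 3 SD, cut at about 35% in these data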;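 note: 0% = DMSO alone and 100% = 100 µM mitoxantrone as full dye displacement; higher means more dye released from RNA so lower well fluorescence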
PRMT1 inh: PRMT1 methyltransferase inhibitors, primary screen, biochemical, fluorescence polarization | Protein arginine N-methyltransferase 1 (Homo sapiens), Q99873 | recombinant PRMT1, activity-based probe fluorescence polarization | inhibition, % at 2.79 µM | 1.3% of 370,000 active;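 active = inhibition above about 21% made by adding two undisclosed values, limit read from the data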
SIAE inh: human SIAE inhibitors, primary screen, biochemical, fluorescence polarization, FP-Rh probe, 1536-well HTS; Sialate O-acetylesterase (Homo sapiens), Q9HAT2; SIAE FP-Rh probe binding; inhibition, % at 9.66 µM; 0.69% of 370,000 active; AID 1053197, 2014;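 active = inhibition above a cutoff: mean of compounds within the control limits plus 3 SD of those, cut at about 17% in these data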;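 note: 0% = plate median of compound wells and 100% = probe without SIAE protein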
HTRA1 inh: HTRA1 serine protease inhibitors, primary screen, biochemical, fluorescence polarization, HTS; Q92743; recombinant HTRA1, FP-rhodamine activity-based probe; inhibition, % at 5.96 µM; 0.5% of 340,000 active; AID 504803, 2011; in the data active = inhibition above about 36%;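 note: 0% = enzyme with DMSO and 100% = wells lacking enzyme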
Target sequence (Q92743 whole entry, looked up): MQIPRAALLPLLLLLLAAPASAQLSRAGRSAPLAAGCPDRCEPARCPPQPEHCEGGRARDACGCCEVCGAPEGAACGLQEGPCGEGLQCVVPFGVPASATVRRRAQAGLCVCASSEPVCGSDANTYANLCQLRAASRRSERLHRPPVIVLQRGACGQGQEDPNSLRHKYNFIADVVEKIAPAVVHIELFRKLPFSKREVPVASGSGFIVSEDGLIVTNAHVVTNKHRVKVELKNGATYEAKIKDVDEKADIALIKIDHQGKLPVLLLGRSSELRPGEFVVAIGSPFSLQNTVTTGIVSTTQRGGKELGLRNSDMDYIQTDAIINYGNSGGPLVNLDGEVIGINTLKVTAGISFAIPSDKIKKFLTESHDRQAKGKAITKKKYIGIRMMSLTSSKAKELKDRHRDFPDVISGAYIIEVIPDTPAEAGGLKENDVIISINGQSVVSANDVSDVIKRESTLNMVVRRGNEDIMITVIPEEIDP
ABHD4 inh: ABHD4 inhibitors, primary screen, biochemical, fluorescence polarization, mouse; (Lyso)-N-acylphosphatidylethanolamine lipase (Mus musculus), Q8VD66; purified mABHD4, FP-Rh probe fluorescence polarization; inhibition, % at 8.92 µM; 0.54% of 370,000 active; AID 720543, 2013;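 active = inhibition exceeding the mean over every tested compound plus 3 SD, cut at about 30% in these data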;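 note: 0% = plate median of compound wells and 100% = S159A mutant with DMSO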
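Assay system: Wild-type mouse ABHD4 protein | Medium: HEPES pH 7.0 buffer, 150 mM NaCl, 0.01% Pluronic F-127 | Incubation: Enzyme–compound pre-incubation 45 min, then probe 60 min, both 25 °C | Technique: Fluorescence polarization with parallel and perpendicular emission, 525/598 nm | Evaluation: % inhibition of FP-Rh probe binding versus controls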
rCAG binder conf: small molecules binding CAG repeat RNA – biochemical, fluorescence, confirmation; r(CAG) RNA repeat, TO-PRO-1 dye displacement fluorescence; inhibition, % at 3 µM; shares compounds with rCAG binder; 70% of 4,300 active;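 active = inhibition above a per-plate cutoff, the mean inhibition of sample wells plus 3 SD, cut at about 35% in these data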;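 note: loss of TO-PRO-1 fluorescence as compound displaces dye from 1x1 AA loop RNA; 0% = DMSO only wells and 100% = 100 µM mitoxantrone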
dCAG dye counter: displacement of TO-PRO-1 from CAG DNA duplex, counter-screen for rCAG RNA repeat binder project, biochemical, fluorescence, TO-PRO-1 dye, d(CAG) DNA oligo | inhibition, % at 3 µM | d(CAG) DNA oligo TO-PRO-1 dye displacement | shares compounds with rCAG binder | 94% of 4,300 active;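 active = inhibition above its plate's cutoff, the mean test-well inhibition plus 3 SD, cut at about 4.8% in these data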;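 note: 0% = DNA dye mix with DMSO and 100% = 100 µM mitoxantrone; hits displace the dye from DNA and so lower well fluorescence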
DNA CAG DR: inhibitors of DNA CAG/GTC TO-PRO-1 complex, dose response, counter-screen for rCAG RNA repeat binder project, biochemical, fluorescence, TO-PRO-1 dye; DNA CAG/GTC duplex TO-PRO-1 dye displacement fluorescence; 20% of 250 active; shares compounds with rCAG binder; IC50, µM; in the data active = IC50 below about 10 µM
* marks the source's active call; other numbers are inactive results; x = not tested or not shown. A selection: hits, their analogues and other compounds. The true share with any hit is near 3.3%.

SMILES	rCAG binder	PRMT1 inh	SIAE inh	HTRA1 inh	ABHD4 inh	rCAG binder conf	dCAG dye counter	others
Cc1nnc(SCC(=O)NC2CCCCC2)n1-c1ccccc1	1	-1	-4	4	-4	x	x
CC(C)CN1C(=O)c2ccc(C(=O)Nc3ccccc3C(=O)O)cc2C1=O	56*	-3	-12	-14	-6	57*	18*
O=C(N/N=C/c1ccc([N+](=O)[O-])o1)c1ccccc1NS(=O)(=O)c1cccs1	45*	4	11	20	27	41*	15*
COc1cccc(OCC(C)CN2CCC(C(O)(c3ccccc3)c3ccccc3)CC2)c1 (stereo unspecified)	13	2	-3	x	6	x	x
O=C(O)c1cccc(NC(=S)NC(=O)C(c2ccccc2)c2ccccc2)c1	45*	0	-9	-27	-16	34	9.3*
O=C(Nc1ccccc1C(=O)O)c1cccc(N2C(=O)c3ccccc3C2=O)c1	35*	-2	-13	-1	0	18	1
CC(=O)N1CCN(C2=Nc3ccccc3Sc3ccccc32)CC1	0	0	-4	x	-1	x	x
Cc1ccccc1NC(=O)Cc1nc(COC(=O)c2cc(Br)ccc2O)cs1	2	5	-5	-1	18	x	x
O=S(=O)(N/N=C/c1ccc(Cl)cc1)c1ccc(Cc2ncc(C(F)(F)F)cc2Cl)s1	45*	-1	-4	-20	3	65*	26*
CCC1CCc2c(sc(NC(=O)C3CC=CCC3C(=O)O)c2C#N)C1 (stereo unspecified)	59*	2	6	-12	0	39*	11*
CCc1ccc(NC(=O)C(C)OC(=O)c2ccc(NS(=O)(=O)c3ccc(C)c([N+](=O)[O-])c3)cc2)cc1 (stereo unspecified)	85*	0	-55	-90	-103	82*	48*
O=C(N[C@@H](Cc1c[nH]c2ccccc12)C(=O)O)C1CCN(S(=O)(=O)c2ccc(Cl)cc2)CC1	35*	-1	2	4	8	29	8.2*
NC(=O)c1c(NC(=O)COC(=O)c2ccc(O)c(Cl)c2)sc2c1CCCC2	39*	4	-1	-5	9	43*	15*
CN(Cc1ccccc1)C(=O)C1CCN(S(=O)(=O)c2ccc3nc4c(c(C(=O)O)c3c2)CCCC4)CC1	54*	8	2	3	18	54*	17*
CC1(C(=O)NS(=O)(=O)c2ccc(C#N)cc2)CCN1C(=O)C1(c2ccc(Cl)cc2)CCC1 (stereo unspecified)	15	0	4	x	3	x	x
O=C(Cc1ccccc1)Nc1cccnc1	1	-1	3	4	3	x	x
CN(c1ccc([N+](=O)[O-])cc1/C=N/NC(=O)COc1ccccc1)C1CCCCC1	2	-2	-7	-14	0	x	x
Oc1nc(Nc2ccc(F)cc2)sc1/C=C1\C=Nc2ccccc21	48*	-2	9	-14	-2	25	14*
O=C(CNC(=O)c1ccc(-c2ccccc2)cc1)Nc1ccc(S(=O)(=O)Nc2ncccn2)cc1	38*	-2	-11	-8	-13	29	10*
O=C(NCC1CCCCC1)c1cccc(-c2ccc(O)cc2)c1	0	-7	0	-60	-30	x	x
